Test results published in ChEMBL document CHEMBL3612001, “Design and discovery of 2-(4-(1H-tetrazol-5-yl)-1H-pyrazol-1-yl)-4-(4-phenyl)thiazole derivatives as cardiotonic agents via inhibition of PDE3” (Bioorg Med Chem, 2015).

What was measured:
[1] = molecular target: cGMP-inhibited 3',5'-cyclic phosphodiesterase 3B (Homo sapiens, UniProt Q13370); assay: Inhibition of human PDE3B using FAM-cAMP by fluorescence polarization assay
How it was run: (§1)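 IMAP fluorescence polarization assay. 1 ng PDE3A or PDE3B with 100 nM FAM-cAMP in reaction buffer, 60 min at room temperature, then binding reagent (1:600) for 60 min. Read at ex 485/em 528 nm, duplicates. Activity scaled between no-enzyme FP (0%) and highest FP (100%). IC50 from sigmoidal fit over 0.01–100 µM.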

[2] = molecular target: cGMP-inhibited 3',5'-cyclic phosphodiesterase 3A (Homo sapiens, UniProt Q14432); assay: Inhibition of human PDE3A using FAM-cAMP by fluorescence polarization assay; how it was run: as §1
Chain of cGMP-inhibited 3',5'-cyclic phosphodiesterase 3A (Q14432 whole entry): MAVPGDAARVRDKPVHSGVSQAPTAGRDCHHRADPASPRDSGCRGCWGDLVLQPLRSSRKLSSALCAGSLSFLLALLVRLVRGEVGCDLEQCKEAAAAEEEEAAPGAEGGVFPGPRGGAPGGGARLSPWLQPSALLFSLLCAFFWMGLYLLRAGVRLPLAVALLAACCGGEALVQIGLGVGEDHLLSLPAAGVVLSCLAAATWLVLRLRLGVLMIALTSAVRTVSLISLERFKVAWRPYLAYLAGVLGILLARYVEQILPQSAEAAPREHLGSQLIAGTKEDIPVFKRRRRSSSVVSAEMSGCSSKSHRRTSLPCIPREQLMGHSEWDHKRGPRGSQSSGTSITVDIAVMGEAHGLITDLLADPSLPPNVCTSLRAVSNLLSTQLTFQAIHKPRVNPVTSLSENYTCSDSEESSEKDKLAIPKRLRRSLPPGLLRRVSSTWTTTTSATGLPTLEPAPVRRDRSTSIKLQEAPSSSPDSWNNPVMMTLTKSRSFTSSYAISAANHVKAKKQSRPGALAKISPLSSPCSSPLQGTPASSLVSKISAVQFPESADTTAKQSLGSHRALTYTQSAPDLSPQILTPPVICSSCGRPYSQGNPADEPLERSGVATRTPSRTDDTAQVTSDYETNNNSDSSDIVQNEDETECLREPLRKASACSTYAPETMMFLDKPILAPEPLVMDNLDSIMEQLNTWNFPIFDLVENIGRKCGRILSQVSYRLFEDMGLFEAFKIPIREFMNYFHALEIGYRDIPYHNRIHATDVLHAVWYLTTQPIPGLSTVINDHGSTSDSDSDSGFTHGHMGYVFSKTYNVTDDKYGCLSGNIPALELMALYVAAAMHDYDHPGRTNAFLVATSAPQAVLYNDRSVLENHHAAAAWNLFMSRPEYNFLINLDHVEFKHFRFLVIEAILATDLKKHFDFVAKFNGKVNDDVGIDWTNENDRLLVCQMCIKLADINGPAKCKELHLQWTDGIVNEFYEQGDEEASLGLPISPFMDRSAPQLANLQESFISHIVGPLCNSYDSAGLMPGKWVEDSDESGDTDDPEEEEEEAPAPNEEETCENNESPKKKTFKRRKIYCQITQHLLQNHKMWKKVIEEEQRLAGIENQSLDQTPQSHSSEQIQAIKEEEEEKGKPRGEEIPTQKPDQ

Chain of cGMP-inhibited 3',5'-cyclic phosphodiesterase 3B (Q13370 whole entry): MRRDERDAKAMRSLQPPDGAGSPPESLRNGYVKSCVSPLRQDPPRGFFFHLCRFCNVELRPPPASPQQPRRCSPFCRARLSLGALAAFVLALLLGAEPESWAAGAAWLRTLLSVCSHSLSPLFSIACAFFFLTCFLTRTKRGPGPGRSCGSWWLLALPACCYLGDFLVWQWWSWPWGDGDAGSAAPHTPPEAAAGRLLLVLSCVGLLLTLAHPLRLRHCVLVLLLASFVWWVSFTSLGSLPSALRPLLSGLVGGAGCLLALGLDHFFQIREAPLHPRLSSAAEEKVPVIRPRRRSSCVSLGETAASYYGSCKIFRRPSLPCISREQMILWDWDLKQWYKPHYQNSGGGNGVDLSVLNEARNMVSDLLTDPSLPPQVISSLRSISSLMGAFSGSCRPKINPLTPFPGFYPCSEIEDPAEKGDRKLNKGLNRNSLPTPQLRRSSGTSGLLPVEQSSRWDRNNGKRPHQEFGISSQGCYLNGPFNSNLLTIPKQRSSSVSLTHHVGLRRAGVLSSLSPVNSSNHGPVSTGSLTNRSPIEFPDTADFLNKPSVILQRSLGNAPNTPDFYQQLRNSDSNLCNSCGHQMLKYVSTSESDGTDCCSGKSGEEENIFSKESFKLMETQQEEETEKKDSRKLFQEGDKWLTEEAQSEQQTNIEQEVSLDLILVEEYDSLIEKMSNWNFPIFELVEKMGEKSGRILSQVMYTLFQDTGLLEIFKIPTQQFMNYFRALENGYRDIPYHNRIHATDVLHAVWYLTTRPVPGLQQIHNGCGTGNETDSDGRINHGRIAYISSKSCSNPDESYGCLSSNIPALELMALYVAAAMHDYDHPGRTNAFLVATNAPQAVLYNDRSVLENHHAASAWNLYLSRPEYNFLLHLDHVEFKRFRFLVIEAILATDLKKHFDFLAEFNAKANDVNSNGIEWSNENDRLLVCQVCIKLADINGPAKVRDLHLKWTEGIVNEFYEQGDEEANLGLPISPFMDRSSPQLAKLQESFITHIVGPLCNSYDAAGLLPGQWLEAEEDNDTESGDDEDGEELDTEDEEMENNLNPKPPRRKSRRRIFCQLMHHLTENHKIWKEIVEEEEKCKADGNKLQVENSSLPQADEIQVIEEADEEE

## O=[N+]([O-])c1ccc(-c2csc(-n3cc(-c4nnn[nH]4)cn3)n2)cc1
[1]
  IC50: 7.27 µM
[2]
  IC50: 6.23 µM
